# Screening data: PubChem, several laboratories
# T cruzi inh: blocks replication of Trypanosoma cruzi. T. cruzi beta-gal in NIH3T3, luminescence, 90 h. inhibition, % (test concentration not listed). actives 1.4% (n = 300,000). AID 1885;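 active means mean inhibition across valid replicates above about 55%, limit read from the data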;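 further: signal also drops with host cell toxicity which is not excluded here; 0% = plate median of DMSO wells and 100% = zero luminescence signal; higher percent means less beta-gal luminescence so fewer parasites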
#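 System – NIH/3T3 host cells with β-galactosidase reporter T. cruzi · Doses – single 50 nL compound addition per well in DMSO · Reagent – 5000 T. cruzi trypomastigotes/well · Medium – Low-serum DMEM with 2% FBS · Timing – ≥90 h infection period, 3 h prior cell attachment · Evaluation – parasite load inhibition, % · Technique – GalScreen luminescence, 60 min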
# MEKK2wt PB1 HTS: raises or lowers MEK5 binding to wildtype human MEKK2 PB1 domain | Q9Y2U5 | bead flow cytometry, Alexa488-MEK5 binding to MEKK2 WT; actives lie on both sides | binding response (% of control), % at 10 µM | actives 1.1% (n = 290,000); in the data active means binding response below about 67% or above about 130%
# MEKK3 PB1 HTS: MEKK3-MEK5 PB1 interaction, increase or decrease; actives 1.4% (n = 290,000); Q99759; binding response (% of control), % at 10 µM; AID 1529; bead-based flow cytometry, Alexa488-MEK5 binding to MEKK3; actives lie on both sides; 0 = blocked by unlabeled MEK5, 100 = vehicle;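 active means binding response more than 3 SD above or below the average of its plate-row segment, actives on both sides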;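 further: Alexa488 bead fluorescence after subtracting the streptavidin-only scavenger bead signal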
# NS3 helicase inh: HCV NS3 helicase inhibition; NS3 helicase DNA unwinding, Cy5 molecular beacon fluorescence; inhibition, % at 10.9 µM; actives 0.56% (n = 290,000); AID 1800;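 active means inhibition above the mean of all tested compounds plus 3 SD, set per campaign, cut at about 35% in these data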;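 further: 0% = DMSO wells and 100% = thioflavine S control wells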
#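 Test system: hepatitis C virus NS3 helicase domain fragment enzyme. Also added: annealed dual-labelled DNA beacon duplex, ATP-started. Timing: 60 min unwinding reaction at 25 °C after ATP addition. Technique: Cy5 fluorescence. Measure: % inhibition of unwinding.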
# DNA FID counter: displaces DNA intercalator in HCV helicase counter-screen; DNA fluorescent intercalator displacement, fluorescence; inhibition, % at 7.9 µM; actives 0.17% (n = 290,000); AID 1845; in the data active means inhibition above about 37%;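 further: 0% = vehicle and 100% = reference compound; higher means more ethidium bromide displaced from hairpin DNA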
# MEKK2 mut-MEK5: signal of MEK5 binding to mutant human MEKK2 PB1 domain | percent response, % at 10 µM | bead flow cytometry, Alexa488-MEK5 binding to MEKK2 mutant | actives 0.35% (n = 290,000); in the data active means percent response above about 24%, passing the limit was not always enough
# MEKK2wt confirm: raises or lowers MEK5 binding to wildtype human MEKK2, retest; shares compounds with MEKK3 PB1 HTS; bead flow cytometry, Alexa488-MEK5 binding to MEKK2 WT; actives lie on both sides; binding response (% of control), % at 10 µM; actives 2.4% (n = 5,900); AID 1892; in the data active means binding response below about 16% or above about 210%; inactive means in between
# MEKK2mut confirm: signal of MEK5 binding to mutant human MEKK2, retest; shares compounds with MEKK3 PB1 HTS; bead flow cytometry, Alexa488-MEK5 binding to MEKK2 mutant; percent response, % at 10 µM; actives 2% (n = 5,900); AID 1893; in the data active means percent response mostly above about 71%, no sharp cut-off; inactive means mostly below about 38%;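 further: higher means compound restores mutant binding toward wildtype level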
# MEKK3 confirm: confirmation of inhibitors of MEK5 binding to human MEKK3. shares compounds with MEKK3 PB1 HTS. bead flow cytometry, Alexa488-MEK5 binding to MEKK3; hits give low values. binding response (% of control), % at 10 µM. actives 1.8% (n = 5,900);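 active means binding response below 72% of control, or above a set upper limit, though filed actives all read lower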;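 further: 100% = DMSO only wells and 0% = binding blocked by excess unlabeled MEK5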
# * marks the source's active call; other numbers are inactive results; / = no result given; [ ] = dose if it differs, or a comment. Only some compounds are listed: those with a hit (about 4.1% of all), similar ones and a draw of the others.
SMILES,T cruzi inh,MEKK2wt PB1 HTS,MEKK3 PB1 HTS,NS3 helicase inh,DNA FID counter,MEKK2 mut-MEK5,MEKK2wt confirm,MEKK2mut confirm,MEKK3 confirm
CCc1cc(=O)oc2cc(OCC(=O)NC3CC(C)(C)NC(C)(C)C3)ccc12,3,111,103,1,8,4,/,/,/
O=[N+]([O-])c1ccc(-[n+]2nc(-c3ccccc3)nn2-c2ccccc2)cc1,46,107,99,4,8,6,/,/,/
COc1ccccc1/C=N/NC(=O)C(=O)Nc1ccccc1OC(F)(F)C(F)F,-18,104,134*,1,-16,1,97,-8,98
CN(C)S(=O)(=O)c1ccc2nc(NC(=O)c3cccnc3)sc2c1,-11,92,97,7,-5,-3,/,/,/
CC(=O)C1=C(O)C(=O)N(c2ccc(S(=O)(=O)Nc3nccs3)cc2)C1c1ccc(F)cc1 (stereo unspecified),0,99,98,5,-16,-5,/,/,/
CC(O)[C@H]1CNC(=O)C(=O)N1CCc1cccc(F)c1 (stereo partly specified),-5,85,84,/,/,-16,/,/,/
Cc1ccc2c(c1)c1c(n2CC(O)CNC2CCCCC2)CCCC1 (stereo unspecified),44,154*,108,-50,29,21,133,17,99
Cc1ccc(C2C(C(=O)c3cccs3)=C(O)C(=O)N2c2nnc(C)s2)cc1 (stereo unspecified),-12,98,104,6,-7,-1,/,/,/
CC(C)c1ccc(NC(=S)NNC(=O)c2cccs2)cc1,7,107,105,-2,-10,4,/,/,/
CCS(=O)(=O)c1nc(S(=O)(=O)c2ccc(Cl)cc2)c(N2CCc3ccccc3C2)s1,-21,102,135*,4,-6,0,100,3,103
CN(C)CCCN(C(=O)c1ccc2c(c1)CCCC2)c1nc2ccc(F)cc2s1,40,142*,138*,-63,10,7,150,30,106
O=C(CCSCc1cccc(Cl)c1)NCCc1ccccc1,1,106,134*,-2,-18,0,105,7,105
CN(C)/C=N/S(=O)(=O)c1ccc(Cl)c(Cl)c1,4,103,98,0,-10,10,/,/,/
O=C1NCN(c2ccccc2)C12CCN(CCCC(c1ccc(F)cc1)c1ccc(F)cc1)CC2,44,207*,113,-63,10,25*,165,50,106
NC(N)=NS(=O)(=O)c1ccc(NC(=S)NC(=O)Cc2ccc(Cl)cc2)cc1,-9,95,96,13,-3,-2,/,/,/
Cc1cc(C(=O)COC(=O)Cc2n[nH]c(=O)c3ccccc23)c(C)n1-c1cccc(C(F)(F)F)c1,13,104,136*,0,-20,1,103,-2,101
O=C1c2ccccc2-c2nc3ccccc3nc21,-3,72,67*[inhibitor],7,2,-27,94,-7,99
Cc1ccc(NC(=O)N(Cc2cccs2)Cc2cc3cc4c(cc3[nH]c2=O)OCO4)cc1,35,104,130*,11,-2,0,91,-8,96
O=C(NCc1ccco1)c1cccs1,-18,84,77*[inhibitor],4,-4,-11,100,-1,97
O=C(CCCC(=O)N(CC(=O)NC1CCCC1)C1CCCC1)Nc1ccccn1,-6,87,72*[inhibitor],-2,-12,-12,-1.0*[inhibitor],-3,98
CC(=O)Nc1nonc1NC(C)=O,-1,3.0*[inhibitor],2.0*[inhibitor],-4,-2,-15,100,0,104
O=C(CSc1nc2ccccc2c(=O)n1CC1CCCO1)Nc1ccccc1Cl (stereo unspecified),8,104,103,-8,-35,3,/,/,/
